Results gathered from unrelated publications.
Protocols differ between the studies behind these lines. ≈ marks a conversion by molar mass, not a printed value.
Organism: Mycobacterium tuberculosis

CCCCCCC#Cc1cncc(-c2nnc(SCc3cc([N+](=O)[O-])cc([N+](=O)[O-])c3)n2C)c1  IC90 (microbial growth; ERDMAN): 0.44 µM
COC(=O)c1cc(-c2cccc(NC(=S)Nc3cc(C(F)(F)F)cc(C(F)(F)F)c3)c2)on1  MIC (microbial growth; ATCC27294 H37RV; 7 days): 16 µg/mL (≈ 32.7 µM)
CNc1cc(-n2nc(C(=O)NCCN3C(C)CCCC3C)cc2Nc2cc(NC(=O)c3cncc(C(C)(C)C)c3)ccc2C)ncn1 (stereo not drawn)  MIC50 (microbial growth; H37RV): 0.11 µM (≈ 0.0703 µg/mL)
CCCCCCC#Cc1cncc(-c2nnc(SCc3ccc(C#N)cc3)n2C)c1  IC50 (microbial growth): 2.3 µM
O=[N+]([O-])c1cc2cc3ccc4oc([N+](=O)[O-])cc4c3cc2o1  MBC (microbial killing, resazurin; H37RV): 0.5 µg/mL
[H]/N=C(/N)N[C@H]1[C@H](O)[C@@H](O)[C@H](O[C@@H]2O[C@@H](C)[C@](O)(C=O)[C@H]2O[C@@H]2O[C@@H](CO)[C@H](O)[C@@H](O)[C@@H]2NC)[C@@H](N/C(N)=N\[H])[C@@H]1O  IC50 (microbial growth; H37RV): 0.2 µM
COC(=O)c1cc(-c2cccc(NC(=O)Nc3cccc(C(F)(F)F)c3)c2)on1  MIC (microbial growth; ATCC27294 H37RV; 7 days): 2 µg/mL (≈ 4.93 µM)
O=C(C[n+]1cn(Cc2cccc(Cn3c[n+](CC(=O)c4ccccc4)c4ccccc43)n2)c2ccccc21)c1ccccc1  MBC (microbial killing; H37RV; 21 days): 100 µM
CCCCCCC#Cc1cncc(-c2nnc(SCc3ccc([N+](=O)[O-])cc3)n2C)c1  IC90 (microbial growth; ERDMAN): > 50 µM
CCc1nc2ccc(Cl)cn2c1C(=O)NCc1ccc(N2CCC(c3ccc(OC(F)(F)F)cc3)CC2)cc1  MIC90 (microbial growth; H37RV): 0.02 µM (≈ 0.0111 µg/mL)
O=C(C[n+]1cn(Cc2cccc(Cn3c[n+](CC(=O)c4ccc([N+](=O)[O-])cc4)c4ccccc43)n2)c2ccccc21)c1ccc([N+](=O)[O-])cc1  MBC (microbial killing; H37RV; 21 days): 50 µM
CCCCCCNC(=S)Nc1cccc(-c2cc(C(=O)OC)no2)c1  MIC (microbial growth; ATCC27294 H37RV; 7 days): 2 µg/mL (≈ 5.53 µM)
CO[C@H]1/C=C/O[C@@]2(C)Oc3c(C)c(O)c4c(O)c(c(/C=N/N5CCN(C)CC5)c(O)c4c3C2=O)NC(=O)/C(C)=C\C=C\[C@H](C)[C@H](O)[C@@H](C)[C@@H](O)[C@@H](C)[C@H](OC(C)=O)[C@@H]1C  inhibition (microbial growth; H37RV; 12.5 µg/mL): 97%
COC(=O)c1cc(-c2cccc(NC(=O)Nc3ccc(C(F)(F)F)cc3)c2)on1  MIC (microbial growth; ATCC27294 H37RV; 7 days): 0.5 µg/mL (≈ 1.23 µM)
NNC(=O)c1ccncc1  IC90 (microbial growth; ERDMAN): > 1 µM
COC(=O)c1cc(-c2cccc(NC(=O)NCc3ccccc3)c2)on1  MIC (microbial growth; ATCC27294 H37RV; 7 days): 4 µg/mL (≈ 11.4 µM)
CCCCCCC#Cc1cncc(-c2nnc(Sc3ccc([N+](=O)[O-])cc3[N+](=O)[O-])n2C)c1  IC50 (microbial growth; ERDMAN): 1.1 µM
O=C(C[n+]1ccn(Cc2cccc(Cn3cc[n+](CC(=O)c4ccc([N+](=O)[O-])cc4)c3)n2)c1)c1ccc([N+](=O)[O-])cc1  MBC (microbial killing; H37RV; 21 days): 100 µM
O=[N+]([O-])c1ccc(/C=N/Nc2nc(Nc3ccccc3)nc(N3CCOCC3)n2)o1  MBC (microbial killing): 1.6 µM
NNC(=O)c1ccncc1  MBC (microbial killing; H37RV; 7 days): 30.7 µg/mL
CC[C@@H](CO)NCCN[C@@H](CC)CO  IC90 (microbial growth; H37RV): 4.61 µM
CCCCCCC#Cc1cncc(-c2nnc(SCc3ccc(Cl)c(F)c3)n2C)c1  IC50 (microbial growth; ERDMAN): 5.4 µM
CC(N)(CO)C(=O)Nc1ccc(C(=O)Nc2ccnc(=O)[nH]2)cc1 (stereo not drawn)  IC50 (microbial growth; H37RA): > 100 µM
COC(=O)c1cc(-c2cccc(NC(=O)Nc3c(C)cccc3C)c2)on1  MIC (microbial growth; ATCC27294 H37RV; 7 days): 64 µg/mL (≈ 175 µM)
CCOC(=O)c1c(NC(=O)c2c(F)c(F)c(F)c(F)c2F)sc2c1CCN(CC)C2  MIC50 (microbial growth; H37RV): 0.12 µM (≈ 0.0538 µg/mL)
CO[C@H]1/C=C/O[C@@]2(C)Oc3c(C)c(O)c4c(O)c(c(/C=N/N5CCN(C)CC5)c(O)c4c3C2=O)NC(=O)/C(C)=C\C=C\[C@H](C)[C@H](O)[C@@H](C)[C@@H](O)[C@@H](C)[C@H](OC(C)=O)[C@@H]1C  MIC (microbial growth; H37RV): 0.85 µg/mL (≈ 1.03 µM)
COC(=O)c1cc(-c2cccc(NC(=S)Nc3ccccc3Cl)c2)on1  MIC (microbial growth; ATCC27294 H37RV; 7 days): 2 µg/mL (≈ 5.16 µM)
Cc1cn(-c2cc(C(=O)Nc3ccc(C)c(Nc4nccn4-c4cc(NC5CC5)ncn4)c3)cc(C(F)(F)F)c2)cn1  MIC50 (microbial growth; H37RV): 0.65 µM (≈ 0.373 µg/mL)
[H]/N=C(/N)N[C@H]1[C@H](O)[C@@H](O)[C@H](O[C@@H]2O[C@@H](C)[C@](O)(C=O)[C@H]2O[C@@H]2O[C@@H](CO)[C@H](O)[C@@H](O)[C@@H]2NC)[C@@H](N/C(N)=N\[H])[C@@H]1O  MIC (microbial growth; ATCC27294 H37RV; 7 days): 0.5 µg/mL (≈ 0.86 µM)
Cc1ccc(NC(=O)c2cc(N3CCNCC3)cc(C(F)(F)F)c2)cc1Nc1nccn1-c1cc(NC2CC2)ncn1  MBC (microbial killing; H37RV; 5 days): 2.5 to 5 µM
CO[C@H]1/C=C/O[C@@]2(C)Oc3c(C)c(O)c4c(O)c(c(/C=N/N5CCN(C)CC5)c(O)c4c3C2=O)NC(=O)/C(C)=C\C=C\[C@H](C)[C@H](O)[C@@H](C)[C@@H](O)[C@@H](C)[C@H](OC(C)=O)[C@@H]1C  IC90 (microbial growth; ERDMAN): 0.035 µM
Cc1cc(C)nc(-n2nc(C)cc2NC(=O)c2ccc3c(c2)OCO3)n1  MIC50 (microbial growth; H37RV): > 20 µM
Cn1c(SCc2ccc(Cl)cc2)nnc1-c1cncc(C#Cc2ccccc2)c1  IC90 (microbial growth; ERDMAN): 4.4 µM
